Results of several laboratories.
Protocols differ between the studies behind these lines.
Matrix: plasma

Cc1ncsc1-c1ccc([C@H](C)NC(=O)[C@@H]2C[C@@H](O)CN2C(=O)[C@@H](NC(=O)CCCCCCCCC(=O)N2CCC(n3cc(-c4ccc5c(c4)CCN5C(=O)Cc4cccc(OC(F)(F)F)c4)c4c(N)ncnc43)CC2)C(C)(C)C)cc1 — clearance (male C57BL/6 mouse; intravenous; 1 mg/kg): 13.3 mL/min/kg
Oc1ccc([C@@H]2Oc3ccc(O)cc3[C@@H]3CCC[C@@H]32)cc1 — clearance (male C57BL/6 mouse; intravenous; 1 mg/kg): 1.67 mL/min
OCc1nc2ccc(NCc3ccc(C(F)(F)F)cc3)cc2[nH]1 — CL/F (male BALB/c mouse; oral; 10 mg/kg): 61.2 mL/min/kg
O=C1CCC(N2Cc3cc(CO)c(F)cc3C2=O)C(=O)N1 (stereo not drawn) — clearance (male CD-1 mouse; intravenous; 1 mg/kg): 52.9 mL/min/kg
Cc1ncsc1-c1ccc([C@H](C)NC(=O)[C@@H]2C[C@@H](O)CN2C(=O)[C@@H](NC(=O)CCCCCCCCCCC(=O)NCCCn2cc(-c3ccc4c(c3)CCN4C(=O)Cc3cccc(OC(F)(F)F)c3)c3c(N)ncnc32)C(C)(C)C)cc1 — clearance (mouse; intravenous; 1 mg/kg): 19.8 mL/min/kg
C=CCn1c(=O)c2cnc(Nc3ccc(N4CCN(C)CC4)cc3)nc2n1-c1ccc2c(n1)[C@@](O)(CC)CC2 — clearance (mouse; intravenous; 3 mg/kg): 54 mL/min/kg
Cc1cc(-c2ccnc3[nH]cc(F)c23)cc(F)c1[C@@]1(O)[C@H](C)CN(C(=O)CN)C[C@@H]1C — clearance (male CD-1 mouse; intravenous; 1 mg/kg): 0.775 mL/min/kg
Cc1ccc(OCC(=O)N[C@@H](Cc2c[nH]c3ccccc23)C(=O)OC(C)C)cc1 — clearance (male Sprague-Dawley mouse; intravenous; 10 mg/kg): 5.5 mL/min/kg
Cc1ncsc1-c1ccc([C@H](CC(=O)N2CC3(C2)CN(c2ccc(C#Cc4ccc(C(=O)N5CCC(n6cc(-c7ccc8c(c7)CCN8C(=O)Cc7cccc(OC(F)(F)F)c7)c7c(N)ncnc76)CC5)cc4)cn2)C3)NC(=O)[C@@H]2C[C@@H](O)CN2C(=O)[C@@H](NC(=O)C2(F)CC2)C(C)(C)C)cc1 — clearance (male C57BL/6 mouse; intravenous; 1 mg/kg): 2.8 mL/min/kg
NCc1cc2c(cc1F)C(=O)N(C1CCC(=O)NC1=O)C2 (stereo not drawn) — clearance (male CD-1 mouse; intravenous; 1 mg/kg): 112 mL/min/kg
CN(C)C(=O)c1cc2cnc(Nc3ccc(-c4ccc5c(=O)cc(N6CCOCC6)oc5c4)cc3)nc2n1C1CCCC1 — CL/F (BALB/c mouse; oral; 20 mg/kg): 120 mL/min/kg
Cc1nc2ccc(OCc3ccc(C(F)(F)F)cc3)cc2[nH]1 — CL/F (male BALB/c mouse; oral; 10 mg/kg): 12.7 mL/min/kg
Cc1cc(-c2ccnc3[nH]cc(F)c23)cc(F)c1[C@@]1(O)[C@H](C)CN(C2CCS(=O)(=O)CC2)C[C@@H]1C — clearance (male CD-1 mouse; intravenous; 1 mg/kg): 5.86 mL/min/kg
O=C1CCC(N2Cc3cc(C4CCN(Cc5ccccc5)CC4)ccc3C2=O)C(=O)N1 (stereo not drawn) — clearance (male CD-1 mouse; intravenous; 1 mg/kg): 48 mL/min/kg
CCCC[C@@H](NC(=O)[C@@H](Cc1cn(C(=O)OC)c2ccccc12)NC(=O)[C@H](CC(C)(C)C)NC(=O)N1[C@H](C)CCC[C@@H]1C)C(=O)O — clearance (male CD-1 mouse; intravenous; 3 mg/kg): 222 mL/min/kg
